# Reference: ChEMBL document CHEMBL1138430, “Novel tetrahydroisoquinolines are histamine H3 antagonists and serotonin reuptake inhibitors” (Bioorg Med Chem Lett, 2007)
# Active and inactive are the calls of the source. The rule behind the calls is not given here.
# Key:
# [1] = molecular target: Sodium-dependent noradrenaline transporter (Homo sapiens, UniProt P23975); experiment: Inhibition of [3H]nisoxetine uptake in human NET expressed in MDCK cells; format: cell-based
# [2] = Volume of distribution at steady state in po and iv dosed rat; format: ADME, organism-based; conditions: in vivo, read-out: Vdss
# Brain = experiment: Drug level in rat brain at 0.3 mg/kg, sc; format: ADME, organism-based; design: dose 0.3 mg/kg, route subcutaneous; conditions: in vivo, read-out: Drug uptake
# [3] = tested on: Voltage-gated potassium channel; experiment: Binding affinity for potassium channel at 1 uM; format: protein assay; conditions: human
# [4] = molecular target: T1, B2 bradykinin receptor (Homo sapiens) (UniProt P30411); experiment: Binding affinity at bradykinin B2 receptor at 1 uM
# T1 sequence (whole entry): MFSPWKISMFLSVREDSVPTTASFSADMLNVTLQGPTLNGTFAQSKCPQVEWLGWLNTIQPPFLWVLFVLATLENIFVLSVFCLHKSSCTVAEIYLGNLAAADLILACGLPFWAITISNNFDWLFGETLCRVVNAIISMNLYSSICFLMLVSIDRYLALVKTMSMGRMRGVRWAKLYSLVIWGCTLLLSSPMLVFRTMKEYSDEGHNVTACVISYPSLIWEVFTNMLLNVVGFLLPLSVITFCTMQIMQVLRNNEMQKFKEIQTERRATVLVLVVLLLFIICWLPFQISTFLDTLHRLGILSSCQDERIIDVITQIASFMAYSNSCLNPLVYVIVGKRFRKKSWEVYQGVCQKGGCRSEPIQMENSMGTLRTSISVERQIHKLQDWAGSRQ
# [5] = Bioavailability in po dosed rat; format: ADME, organism-based; conditions: in vivo
# [6] = tested on: Voltage-gated calcium channel; experiment: Binding affinity for calcium channel at 1 uM; format: protein-complex assay; conditions: human
# [7] = molecular target: T2, Cholecystokinin receptor type A (Homo sapiens) (UniProt P32238); experiment: Binding affinity at CCKA receptor at 1 uM
# T2 sequence (whole entry): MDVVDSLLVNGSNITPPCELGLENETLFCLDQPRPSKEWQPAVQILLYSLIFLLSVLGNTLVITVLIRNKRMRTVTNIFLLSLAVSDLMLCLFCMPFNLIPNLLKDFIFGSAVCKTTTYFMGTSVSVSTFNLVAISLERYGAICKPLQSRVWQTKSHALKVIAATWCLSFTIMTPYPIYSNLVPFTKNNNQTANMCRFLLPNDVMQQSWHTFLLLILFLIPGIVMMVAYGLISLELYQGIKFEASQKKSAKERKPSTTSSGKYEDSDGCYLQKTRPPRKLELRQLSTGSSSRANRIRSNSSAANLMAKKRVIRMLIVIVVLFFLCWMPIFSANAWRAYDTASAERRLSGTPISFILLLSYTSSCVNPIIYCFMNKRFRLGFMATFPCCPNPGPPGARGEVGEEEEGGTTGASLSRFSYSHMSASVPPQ
# [8] = Half life in po and iv dosed rat; format: ADME, organism-based; conditions: in vivo
# [9] = molecular target: Vasopressin V1a receptor (Homo sapiens) (UniProt P37288); experiment: Binding affinity at vasopressin V1a receptor at 1 uM
# Vasopressin V1a receptor (Homo sapiens), sequence (P37288 whole entry, looked up): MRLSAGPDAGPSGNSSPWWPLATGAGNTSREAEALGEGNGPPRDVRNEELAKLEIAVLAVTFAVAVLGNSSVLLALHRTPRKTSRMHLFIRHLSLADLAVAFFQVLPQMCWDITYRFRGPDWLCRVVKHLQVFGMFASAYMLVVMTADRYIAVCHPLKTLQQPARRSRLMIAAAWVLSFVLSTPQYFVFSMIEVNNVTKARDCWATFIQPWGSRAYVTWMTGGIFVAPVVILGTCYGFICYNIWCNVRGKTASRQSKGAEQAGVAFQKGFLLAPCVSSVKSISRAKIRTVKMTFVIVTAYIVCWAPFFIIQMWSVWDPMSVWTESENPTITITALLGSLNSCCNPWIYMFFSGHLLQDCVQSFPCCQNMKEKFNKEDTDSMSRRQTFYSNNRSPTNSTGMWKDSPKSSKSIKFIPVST
# Histamine H3 receptor [10] = molecular target: T3, Histamine H3 receptor (Homo sapiens, UniProt Q9Y5N1); experiment: Binding affinity at human histamine H3 receptor
# T3 sequence (Q9Y5N1 whole entry): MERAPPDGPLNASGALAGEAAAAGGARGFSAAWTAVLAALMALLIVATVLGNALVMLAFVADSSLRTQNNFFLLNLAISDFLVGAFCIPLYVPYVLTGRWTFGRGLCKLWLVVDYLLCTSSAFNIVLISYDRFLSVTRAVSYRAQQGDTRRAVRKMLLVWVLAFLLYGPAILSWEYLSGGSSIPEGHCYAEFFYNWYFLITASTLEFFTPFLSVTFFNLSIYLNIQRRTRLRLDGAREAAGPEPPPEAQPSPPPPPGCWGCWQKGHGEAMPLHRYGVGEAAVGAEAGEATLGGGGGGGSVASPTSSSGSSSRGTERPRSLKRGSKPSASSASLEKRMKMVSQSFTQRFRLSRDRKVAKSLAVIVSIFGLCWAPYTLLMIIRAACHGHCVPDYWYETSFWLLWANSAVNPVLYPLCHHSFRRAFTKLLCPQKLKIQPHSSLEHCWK
# Homo sapiens [11] = species on record: Homo sapiens; experiment: Binding affinity at ML1 receptor at 1 uM
# Histamine H3 receptor [12] = molecular target: T3, Histamine H3 receptor; experiment: Antagonist activity at human histamine H3 receptor; format: functional; conditions: read-out: pA2 (converted)
# [13] = molecular target: Sodium-dependent dopamine transporter (Homo sapiens, UniProt Q01959); experiment: Inhibition of [3H]WIN-uptake in human DAT expressed in CHO cells; format: cell-based
# Sodium-dependent dopamine transporter, sequence (Q01959 whole entry): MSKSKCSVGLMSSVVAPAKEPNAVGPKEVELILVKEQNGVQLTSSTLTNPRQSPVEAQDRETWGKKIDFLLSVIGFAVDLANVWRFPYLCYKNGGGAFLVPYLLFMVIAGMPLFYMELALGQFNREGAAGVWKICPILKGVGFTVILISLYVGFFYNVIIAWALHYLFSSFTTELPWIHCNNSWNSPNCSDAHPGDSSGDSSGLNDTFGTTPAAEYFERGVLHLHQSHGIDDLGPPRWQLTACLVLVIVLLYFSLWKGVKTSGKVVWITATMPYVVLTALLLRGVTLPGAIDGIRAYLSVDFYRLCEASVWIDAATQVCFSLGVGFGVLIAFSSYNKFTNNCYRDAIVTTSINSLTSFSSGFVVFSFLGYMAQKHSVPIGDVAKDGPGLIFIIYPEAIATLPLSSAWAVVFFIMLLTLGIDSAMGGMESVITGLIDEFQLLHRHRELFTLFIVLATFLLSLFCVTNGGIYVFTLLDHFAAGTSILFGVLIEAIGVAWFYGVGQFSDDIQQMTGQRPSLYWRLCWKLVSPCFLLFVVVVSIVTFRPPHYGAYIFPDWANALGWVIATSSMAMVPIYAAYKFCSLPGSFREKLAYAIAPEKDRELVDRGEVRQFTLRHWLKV
# Summary of the method: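 Human DAT expressed in CHO cells; membranes were incubated on ice for 2 h with 10.9 nM [3H]-WIN 35,428, then harvested by rapid filtration. Nonspecific binding was defined with GBR-12909. Ki values are means of at least three experiments run in triplicate, with SEM.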
# Rattus norvegicus [14] = experiment: Ex vivo receptor occupancy at SERT in rat at 0.3 mg/kg, sc; format: functional; conditions: route subcutaneous
# Summary of the method: (§1)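 Ex vivo receptor occupancy was measured in rat brain at SERT and at the H3 receptor after a single subcutaneous dose. Brain drug concentrations were determined alongside occupancy.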
# [15] = molecular target: T4, Adenosine receptor A3 (Homo sapiens) (UniProt P0DMS8); experiment: Binding affinity at adenosine A3 receptor at 1 uM
# T4 sequence (whole entry): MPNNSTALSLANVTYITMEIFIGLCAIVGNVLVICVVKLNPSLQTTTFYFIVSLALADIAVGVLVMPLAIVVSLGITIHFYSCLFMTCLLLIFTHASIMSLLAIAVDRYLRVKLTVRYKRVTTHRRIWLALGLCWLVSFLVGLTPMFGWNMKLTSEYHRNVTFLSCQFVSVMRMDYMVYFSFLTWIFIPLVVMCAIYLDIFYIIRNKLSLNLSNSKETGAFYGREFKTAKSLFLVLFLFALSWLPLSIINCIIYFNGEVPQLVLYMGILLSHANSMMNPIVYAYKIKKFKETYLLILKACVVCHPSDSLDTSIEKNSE
# [16] = Plasma clearance in po and iv dosed rat; format: ADME, organism-based
# [17] = molecular target: 5-hydroxytryptamine receptor 6 (Homo sapiens) (UniProt P50406); experiment: Binding affinity at 5HT6 receptor at 1 uM
# 5-hydroxytryptamine receptor 6 (Homo sapiens), sequence (P50406 whole entry): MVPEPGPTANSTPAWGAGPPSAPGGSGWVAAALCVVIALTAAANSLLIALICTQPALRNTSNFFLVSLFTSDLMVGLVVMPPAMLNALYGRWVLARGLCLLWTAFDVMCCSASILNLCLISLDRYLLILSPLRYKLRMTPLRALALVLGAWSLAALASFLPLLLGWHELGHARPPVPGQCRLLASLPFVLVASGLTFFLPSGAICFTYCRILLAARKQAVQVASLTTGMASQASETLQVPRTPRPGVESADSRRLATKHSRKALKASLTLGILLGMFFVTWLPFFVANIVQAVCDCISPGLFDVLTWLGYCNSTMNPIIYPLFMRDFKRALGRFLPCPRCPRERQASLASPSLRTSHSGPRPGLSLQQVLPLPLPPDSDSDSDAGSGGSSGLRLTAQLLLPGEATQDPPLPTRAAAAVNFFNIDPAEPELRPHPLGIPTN
# Homo sapiens [18] = species on record: Homo sapiens; experiment: Binding affinity at somatostatin receptor at 1 uM
# Rattus norvegicus [19] = experiment: Ex vivo receptor occupancy at histamine H3 receptor in rat at 0.3 mg/kg, sc; format: functional; conditions: route subcutaneous; summary of the method: as §1
# [20] = Cmax in rat brain at 10 mg/kg, po; format: ADME, organism-based; design: dose 10 mg/kg, route oral
# Sodium-dependent noradrenaline transporter, sequence (P23975 whole entry): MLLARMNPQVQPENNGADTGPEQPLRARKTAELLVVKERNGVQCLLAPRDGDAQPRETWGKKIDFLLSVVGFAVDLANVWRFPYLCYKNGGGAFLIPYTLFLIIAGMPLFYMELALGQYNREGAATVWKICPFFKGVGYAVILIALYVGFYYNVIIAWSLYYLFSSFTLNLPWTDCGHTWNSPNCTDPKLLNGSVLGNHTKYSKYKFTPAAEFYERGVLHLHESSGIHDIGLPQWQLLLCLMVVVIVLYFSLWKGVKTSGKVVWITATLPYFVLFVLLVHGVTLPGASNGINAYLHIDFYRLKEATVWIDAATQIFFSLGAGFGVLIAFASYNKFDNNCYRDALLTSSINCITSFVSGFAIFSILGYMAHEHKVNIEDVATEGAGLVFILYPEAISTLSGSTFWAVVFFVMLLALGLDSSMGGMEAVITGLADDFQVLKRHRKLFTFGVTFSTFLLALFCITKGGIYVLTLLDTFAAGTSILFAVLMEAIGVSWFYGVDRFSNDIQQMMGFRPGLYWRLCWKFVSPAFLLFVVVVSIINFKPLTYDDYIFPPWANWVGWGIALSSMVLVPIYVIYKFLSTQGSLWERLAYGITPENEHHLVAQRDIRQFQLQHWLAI
Ki [1] [nM],Vd [2] [L/kg],concentration (Brain) [nM],Activity [3],Activity [4],bioavailability [5] [%],Activity [6],Activity [7],half-life [8] [h],Activity [9],Activity (Homo sapiens [11]),Ki [13] [nM],Activity [15],clearance [16] [mL/min/kg],Activity [17],Activity (Homo sapiens [18]),SMILES,Activity (Rattus norvegicus [14]) [%],Activity (Rattus norvegicus [19]) [%],also measured
121,6.8,880,Not Active,inactive,5,Not Active,inactive,9,inactive,inactive,102,inactive,18.1,inactive,inactive,COc1ccc([C@@H]2CN(C)Cc3cc(OCCCN4CCOC[C@@H]4C)ccc32)cc1,100,100,Ki (Histamine H3 receptor [10]): 5.6 nM; Kb (Histamine H3 receptor [12]): 0.891 nM
–,–,–,–,inactive,–,–,inactive,–,inactive,inactive,–,inactive,–,inactive,inactive,CSc1ccc(C2CN(C)Cc3cc(OCCCN4CCC(F)CC4)ccc32)cc1 (racemic),–,–,–
106,5.1,670,Not Active,inactive,38,Not Active,inactive,6.6,inactive,inactive,29,inactive,14,inactive,inactive,CSc1ccc(C2CN(C)Cc3cc(OCCCN4CCOCC4)ccc32)cc1 (racemic),100,100,Cmax [20]: 9600 nM
